Experimental data published in ChEMBL document CHEMBL2010643 (Bioorg Med Chem Lett, 2012).
Activity calls are given as the source filed them. No cut-off for these calls is given here.

How the values were obtained:
[1] = target: Protein kinase C alpha type (Homo sapiens) (UniProt P17252); assay: Inhibition of PKCalpha assessed as residual activity at 10 uM relative to control
[2] = target: Serine/threonine-protein kinase PAK 5 (Homo sapiens) (UniProt Q9P286); assay: Inhibition of PAK5 assessed as residual activity at 10 uM relative to control
[3] = target: Serine/threonine-protein kinase 16 (Homo sapiens) (UniProt O75716); assay: Inhibition of MPSK1 assessed as residual activity at 1 uM relative to control
[4] = target: Tau-tubulin kinase 1 (Homo sapiens) (UniProt Q5TCY1); assay: Inhibition of TTBK1 assessed as residual activity at 1 uM relative to control
How it was run: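 Radioactivity-based enzymatic kinase assays run across a 124-kinase profiling panel (Dundee), reporting the remaining kinase activity relative to a control.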

[5] = target: Leucine-rich repeat serine/threonine-protein kinase 2 (Mus musculus) (UniProt Q5S006); assay: Inhibition of wild type LRRK2 phosphorylation at Ser910 in mouse 3T3 cells after 90 mins by Western blot analysis; assay type: cell-based
How it was run: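 Mouse Swiss 3T3 cells treated with DMSO or increasing inhibitor concentrations for 90 min. Endogenous LRRK2 in lysates immunoblotted with purified phospho-specific antibodies to Ser910 and Ser935 and with a total LRRK2 antibody. Blots done in duplicate, representative of at least two independent experiments.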

[6] = target: Glycogen synthase kinase-3 beta (Homo sapiens) (UniProt P49841); assay: Inhibition of GSK3b assessed as residual activity at 10 uM relative to control
[7] = target: Leucine-rich repeat serine/threonine-protein kinase 2 (Homo sapiens, UniProt Q5S007); assay: Inhibition of wild type LRRK2 phosphorylation at Ser935 in human lymphoblastoid cells at 0.03 to 3 uM after 90 mins by Western blot analysis; assay type: cell-based
[8] = target: Serine/threonine-protein kinase PAK 4 (Homo sapiens) (UniProt O96013); assay: Inhibition of PAK4 assessed as residual activity at 10 uM relative to control
[9] = Volume of distribution at steady state in Swiss albino mouse at 1 mg/kg, iv; assay type: ADME, organism-based; set-up: dose 1 mg/kg, route intravenous; details: in vivo, read-out: Vdss
How it was run: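 Male Swiss Albino mice given a single intravenous dose of 1 mg/kg (oral arm 10 mg/kg). Plasma and brain exposure measured, and steady-state volume of distribution derived from the plasma profile.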

[10] = target: Ribosomal protein S6 kinase beta-1 (Homo sapiens) (UniProt P23443); assay: Inhibition of S6K1 assessed as residual activity at 1 uM relative to control
[11] = target: Insulin receptor-related protein (Homo sapiens) (UniProt P14616); assay: Inhibition of IRR assessed as residual activity at 1 uM relative to control
[12] = target: Cyclin-dependent kinase 2/cyclin A (Homo sapiens) (UniProt P24941+P20248+P78396); assay: Inhibition of CDK2-Cyclin A assessed as residual activity at 1 uM relative to control; assay type: protein-complex assay
How it was run: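 Standard radioactivity-based enzymatic assays were run across a 124-kinase panel (Dundee profiling), with compound at 1 µM. Kinase activity was expressed relative to control.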

[13] = target: MAP kinase-interacting serine/threonine-protein kinase 2 (Homo sapiens) (UniProt Q9HBH9); assay: Inhibition of MNK2 assessed as residual activity at 1 uM relative to control
[14] = Inhibition of PKA assessed as residual activity at 1 uM relative to control

Glycogen synthase kinase-3 beta (Homo sapiens), sequence (P49841 whole entry, looked up): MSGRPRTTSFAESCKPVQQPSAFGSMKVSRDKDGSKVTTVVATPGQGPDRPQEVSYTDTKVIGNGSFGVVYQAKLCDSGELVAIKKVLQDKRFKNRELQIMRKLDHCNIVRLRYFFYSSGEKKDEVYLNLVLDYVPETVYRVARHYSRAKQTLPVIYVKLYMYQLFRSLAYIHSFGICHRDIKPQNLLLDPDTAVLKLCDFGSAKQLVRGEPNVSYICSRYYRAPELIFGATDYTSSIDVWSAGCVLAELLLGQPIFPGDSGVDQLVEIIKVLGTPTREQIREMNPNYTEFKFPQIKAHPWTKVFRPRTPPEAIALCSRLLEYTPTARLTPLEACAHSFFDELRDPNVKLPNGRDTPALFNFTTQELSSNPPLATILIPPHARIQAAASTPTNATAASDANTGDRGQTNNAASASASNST
Tau-tubulin kinase 1 (Homo sapiens), sequence (Q5TCY1 whole entry): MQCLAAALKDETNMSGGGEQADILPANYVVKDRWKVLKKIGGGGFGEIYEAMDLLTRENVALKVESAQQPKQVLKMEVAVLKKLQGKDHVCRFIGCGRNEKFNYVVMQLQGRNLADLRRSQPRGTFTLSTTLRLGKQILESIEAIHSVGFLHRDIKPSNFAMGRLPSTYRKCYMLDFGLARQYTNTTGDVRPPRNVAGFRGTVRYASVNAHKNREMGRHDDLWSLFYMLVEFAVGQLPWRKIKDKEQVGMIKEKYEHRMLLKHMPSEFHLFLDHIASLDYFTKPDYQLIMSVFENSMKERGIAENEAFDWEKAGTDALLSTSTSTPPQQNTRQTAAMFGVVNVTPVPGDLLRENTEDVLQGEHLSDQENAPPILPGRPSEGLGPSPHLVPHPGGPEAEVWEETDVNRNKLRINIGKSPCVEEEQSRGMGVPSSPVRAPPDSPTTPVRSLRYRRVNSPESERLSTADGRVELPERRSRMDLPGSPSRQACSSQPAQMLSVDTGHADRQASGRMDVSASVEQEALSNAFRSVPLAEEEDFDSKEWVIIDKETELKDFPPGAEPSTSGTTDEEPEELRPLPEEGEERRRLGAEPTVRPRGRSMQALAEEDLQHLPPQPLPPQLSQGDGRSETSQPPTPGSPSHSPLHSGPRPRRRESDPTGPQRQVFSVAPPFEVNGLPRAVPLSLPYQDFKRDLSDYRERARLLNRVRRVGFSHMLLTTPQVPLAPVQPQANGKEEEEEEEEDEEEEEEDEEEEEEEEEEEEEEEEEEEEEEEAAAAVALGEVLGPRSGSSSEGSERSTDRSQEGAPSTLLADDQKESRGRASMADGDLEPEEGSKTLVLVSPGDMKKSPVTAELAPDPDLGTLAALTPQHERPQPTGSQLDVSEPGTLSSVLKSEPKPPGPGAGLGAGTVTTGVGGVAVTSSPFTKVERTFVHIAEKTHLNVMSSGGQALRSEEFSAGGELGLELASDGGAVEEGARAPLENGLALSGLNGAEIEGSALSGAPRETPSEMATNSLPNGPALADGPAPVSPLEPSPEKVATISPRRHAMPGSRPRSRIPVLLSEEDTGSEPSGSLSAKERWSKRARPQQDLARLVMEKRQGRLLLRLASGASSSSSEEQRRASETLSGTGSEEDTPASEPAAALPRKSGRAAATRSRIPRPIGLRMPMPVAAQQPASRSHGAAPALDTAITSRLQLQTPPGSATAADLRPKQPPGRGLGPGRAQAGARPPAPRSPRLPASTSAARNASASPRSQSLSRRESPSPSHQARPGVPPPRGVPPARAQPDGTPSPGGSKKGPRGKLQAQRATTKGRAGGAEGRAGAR
Leucine-rich repeat serine/threonine-protein kinase 2 (Mus musculus), sequence (Q5S006 whole entry): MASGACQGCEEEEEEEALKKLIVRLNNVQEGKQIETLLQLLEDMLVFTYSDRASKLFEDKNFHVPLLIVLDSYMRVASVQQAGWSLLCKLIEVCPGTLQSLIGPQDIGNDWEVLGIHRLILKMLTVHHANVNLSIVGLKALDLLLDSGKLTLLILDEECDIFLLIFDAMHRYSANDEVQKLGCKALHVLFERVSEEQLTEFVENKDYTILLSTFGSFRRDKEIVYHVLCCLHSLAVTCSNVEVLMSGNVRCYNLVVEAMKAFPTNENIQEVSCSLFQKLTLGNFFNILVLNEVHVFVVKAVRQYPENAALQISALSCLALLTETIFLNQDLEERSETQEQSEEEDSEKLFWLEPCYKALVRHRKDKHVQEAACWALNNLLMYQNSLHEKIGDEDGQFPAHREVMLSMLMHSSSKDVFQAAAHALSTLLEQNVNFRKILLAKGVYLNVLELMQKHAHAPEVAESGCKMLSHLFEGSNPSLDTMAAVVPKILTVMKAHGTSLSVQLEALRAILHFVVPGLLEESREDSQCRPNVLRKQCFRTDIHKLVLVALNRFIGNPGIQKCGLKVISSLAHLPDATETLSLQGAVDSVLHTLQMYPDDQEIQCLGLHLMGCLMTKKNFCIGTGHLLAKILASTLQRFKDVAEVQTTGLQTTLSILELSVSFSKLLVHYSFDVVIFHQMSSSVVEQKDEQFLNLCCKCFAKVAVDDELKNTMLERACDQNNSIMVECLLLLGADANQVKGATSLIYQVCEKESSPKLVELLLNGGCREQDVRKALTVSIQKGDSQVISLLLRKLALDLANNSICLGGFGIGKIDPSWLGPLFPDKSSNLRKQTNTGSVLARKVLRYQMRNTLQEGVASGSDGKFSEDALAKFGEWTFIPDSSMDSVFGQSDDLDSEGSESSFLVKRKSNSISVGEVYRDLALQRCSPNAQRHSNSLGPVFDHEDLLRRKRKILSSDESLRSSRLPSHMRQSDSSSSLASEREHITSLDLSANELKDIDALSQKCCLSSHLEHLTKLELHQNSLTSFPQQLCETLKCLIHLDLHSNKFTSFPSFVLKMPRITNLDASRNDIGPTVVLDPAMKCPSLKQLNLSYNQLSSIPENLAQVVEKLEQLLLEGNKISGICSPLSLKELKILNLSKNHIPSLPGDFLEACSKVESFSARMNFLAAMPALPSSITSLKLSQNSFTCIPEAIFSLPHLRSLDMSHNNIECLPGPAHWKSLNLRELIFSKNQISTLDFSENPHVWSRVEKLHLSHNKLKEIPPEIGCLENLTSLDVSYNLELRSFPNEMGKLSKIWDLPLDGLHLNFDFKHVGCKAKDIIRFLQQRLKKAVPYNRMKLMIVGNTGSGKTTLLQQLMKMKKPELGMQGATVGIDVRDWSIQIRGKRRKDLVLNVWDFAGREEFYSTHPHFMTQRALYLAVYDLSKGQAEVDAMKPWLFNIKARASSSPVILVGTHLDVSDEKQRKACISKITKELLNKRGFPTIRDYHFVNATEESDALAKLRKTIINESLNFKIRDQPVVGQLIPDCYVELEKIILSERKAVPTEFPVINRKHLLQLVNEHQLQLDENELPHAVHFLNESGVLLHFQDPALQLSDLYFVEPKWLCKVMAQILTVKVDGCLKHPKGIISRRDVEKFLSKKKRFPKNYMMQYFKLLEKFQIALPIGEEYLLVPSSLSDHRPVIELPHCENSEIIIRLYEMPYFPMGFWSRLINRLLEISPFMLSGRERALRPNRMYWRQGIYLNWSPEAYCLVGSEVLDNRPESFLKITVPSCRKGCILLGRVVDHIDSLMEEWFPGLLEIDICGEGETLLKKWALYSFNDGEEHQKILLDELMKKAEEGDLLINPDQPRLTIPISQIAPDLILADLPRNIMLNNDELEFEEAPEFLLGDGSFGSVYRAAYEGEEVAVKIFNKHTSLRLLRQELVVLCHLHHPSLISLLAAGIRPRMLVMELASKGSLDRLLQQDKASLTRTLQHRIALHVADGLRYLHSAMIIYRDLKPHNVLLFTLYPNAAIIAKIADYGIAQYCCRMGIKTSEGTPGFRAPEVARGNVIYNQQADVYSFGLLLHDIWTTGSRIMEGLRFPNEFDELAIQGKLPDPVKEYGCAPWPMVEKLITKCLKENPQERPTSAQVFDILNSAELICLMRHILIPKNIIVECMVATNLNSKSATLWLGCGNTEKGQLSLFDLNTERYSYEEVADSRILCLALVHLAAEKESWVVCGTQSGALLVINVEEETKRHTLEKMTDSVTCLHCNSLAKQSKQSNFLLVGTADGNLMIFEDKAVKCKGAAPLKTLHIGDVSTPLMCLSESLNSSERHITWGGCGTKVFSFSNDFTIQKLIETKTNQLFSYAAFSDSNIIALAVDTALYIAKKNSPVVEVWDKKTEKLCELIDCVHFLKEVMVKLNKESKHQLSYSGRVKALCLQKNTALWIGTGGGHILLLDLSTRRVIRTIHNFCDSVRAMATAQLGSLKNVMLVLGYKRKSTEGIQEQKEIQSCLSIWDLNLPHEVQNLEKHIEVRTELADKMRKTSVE
Serine/threonine-protein kinase PAK 4 (Homo sapiens), sequence (O96013 whole entry, looked up): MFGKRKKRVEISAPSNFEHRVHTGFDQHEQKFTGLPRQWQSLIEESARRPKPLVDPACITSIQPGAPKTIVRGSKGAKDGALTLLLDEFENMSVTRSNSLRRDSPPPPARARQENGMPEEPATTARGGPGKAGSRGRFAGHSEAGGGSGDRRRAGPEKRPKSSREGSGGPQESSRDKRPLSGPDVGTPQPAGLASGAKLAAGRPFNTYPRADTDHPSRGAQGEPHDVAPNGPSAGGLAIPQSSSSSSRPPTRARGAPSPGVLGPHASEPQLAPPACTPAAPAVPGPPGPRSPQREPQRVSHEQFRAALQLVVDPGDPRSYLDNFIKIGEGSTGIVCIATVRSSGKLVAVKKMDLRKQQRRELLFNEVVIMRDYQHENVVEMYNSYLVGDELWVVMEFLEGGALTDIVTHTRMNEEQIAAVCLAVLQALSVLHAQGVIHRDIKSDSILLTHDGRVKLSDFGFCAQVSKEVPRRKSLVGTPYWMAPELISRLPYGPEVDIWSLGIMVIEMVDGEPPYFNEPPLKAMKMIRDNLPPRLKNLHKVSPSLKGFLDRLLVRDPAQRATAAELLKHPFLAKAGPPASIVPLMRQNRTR

Activity [1]: 122% | Activity [2]: 35% | Activity [3]: 102% | Activity [4]: 88% | inhibition [5]: Dose-dependent effect | Activity [6]: 92% | inhibition [7]: Active | Activity [8]: 44% | Vd [9]: 14.5 L/kg | Activity [10]: 99% | Activity [11]: 98% | Activity [12]: 68% | Activity [13]: 101% | Activity [14]: 90%
Structure (SMILES): COc1cc(N2CCC(N3CCN(C)CC3)CC2)ccc1Nc1ncc(Cl)c(Nc2ccccc2S(=O)(=O)C(C)C)n1 [TAE-684]
